From ChEMBL document CHEMBL4145595, “Discovery of MK-8282 as a Potent G-Protein-Coupled Receptor 119 Agonist for the Treatment of Type 2 Diabetes” (ACS Med Chem Lett, 2018)
pEC50: −log10 of the molar value. The source made the active and inactive calls. The calls are words filed in the database; no cut-off is given here.

Tests used:
[1] = AUC in monkey at 3 mg/kg, po; format: ADME, organism-based, Macaca mulatta; settings: rhesus monkey, in vivo
In short: (§1)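 Monkey PK used 1 mpk IV and 3 mpk PO. Readouts were plasma clearance (mL/min/kg), Vdss (L/kg), t½ (h), oral AUC (µM·h) and bioavailability F (%).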

[2] = tested on: Mus musculus; test: Antidiabetic activity in C57Bl/6NCrl mouse assessed as reduction in glucose excursion at 1 mg/kg, po administered via gavage pretreated for 30 mins followed by glucose-challenge measured 60 mins post dose by OGTT relative to control; format: functional; design: scale not given: the % may be the effect or the level left
In short: (§2)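 Lean C57Bl/6 mice got oral vehicle or drug 30 min before the glucose challenge. Blood glucose was monitored for 60 min after oral administration and expressed as area under the curve (glucose excursion). Doses ranged from 0.03 to 30 mpk.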

[3] = tested on: Mus musculus; test: Glucose lowering effect in po dosed GPR119 deficient mouse assessed as reduction in glucose level by OGTT; format: functional, organism-based
[4] = Plasma clearance in dog at 1 mg/kg, iv or 10 mg/kg, po
[5] = tested on: Mus musculus; test: Antidiabetic activity in C57Bl/6NCrl mouse assessed as increase in plasma GLP1 (7 to 36) amide levels at 1 mg/kg, po administered via gavage pretreated followed by glucose-challenge measured after 10 mins in presence of sitagliptin; format: functional, organism-based
[6] = tested on: Mus musculus; test: Antidiabetic activity in diet-induced obese mouse assessed as reduction in glucose excursion at 1 to 3 mg/kg, po by OGTT; format: functional, organism-based
[7] = Half life in rat at 1 mg/kg, iv or 30 mg/kg, po; settings: in vivo
[8] = tested on: Mus musculus; test: Antidiabetic activity in C57Bl/6NCrl mouse assessed as reduction in glucose excursion administered via oral gavage pretreated for 30 mins followed by glucose-challenge measured 60 mins post dose by OGTT; format: functional, organism-based; in short: as §2
[9] = target: T1, Glucose-dependent insulinotropic receptor (Mus musculus) (UniProt Q7TQP3); test: (§3) Agonist activity at mouse GPR119 assessed as increase in cAMP level; format: functional
T1 sequence (whole entry): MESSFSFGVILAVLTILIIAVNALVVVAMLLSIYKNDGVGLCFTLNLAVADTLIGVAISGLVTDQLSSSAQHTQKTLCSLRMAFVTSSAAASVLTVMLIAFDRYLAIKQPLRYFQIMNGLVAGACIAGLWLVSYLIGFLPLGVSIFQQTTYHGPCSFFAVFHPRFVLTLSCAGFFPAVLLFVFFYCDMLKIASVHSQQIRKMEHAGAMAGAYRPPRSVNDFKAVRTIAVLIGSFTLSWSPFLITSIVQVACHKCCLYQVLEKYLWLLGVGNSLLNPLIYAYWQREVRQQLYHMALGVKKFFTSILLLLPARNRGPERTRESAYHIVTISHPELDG

[10] = target: T2, Glucose-dependent insulinotropic receptor (Mus musculus, UniProt Q7TQP3); test: as §3; format: functional
T2 sequence (Q7TQP3 whole entry): T1 sequence (whole entry)

[11] = Volume of distribution at steady state in rat at 1 mg/kg, iv or 30 mg/kg, po; settings: in vivo, read-out: Vdss
[12] = Oral bioavailability in monkey at 3 mg/kg; format: ADME, organism-based, Macaca mulatta; settings: rhesus monkey, in vivo; in short: as §1
[13] = target: T3, Glucose-dependent insulinotropic receptor (Homo sapiens) (UniProt Q8TDV5); test: (§4) Agonist activity at human GPR119 expressed in HEK293 cells assessed as increase in cAMP level after 30 mins by LANCE assay; format: functional, cell-based
T3 sequence (whole entry): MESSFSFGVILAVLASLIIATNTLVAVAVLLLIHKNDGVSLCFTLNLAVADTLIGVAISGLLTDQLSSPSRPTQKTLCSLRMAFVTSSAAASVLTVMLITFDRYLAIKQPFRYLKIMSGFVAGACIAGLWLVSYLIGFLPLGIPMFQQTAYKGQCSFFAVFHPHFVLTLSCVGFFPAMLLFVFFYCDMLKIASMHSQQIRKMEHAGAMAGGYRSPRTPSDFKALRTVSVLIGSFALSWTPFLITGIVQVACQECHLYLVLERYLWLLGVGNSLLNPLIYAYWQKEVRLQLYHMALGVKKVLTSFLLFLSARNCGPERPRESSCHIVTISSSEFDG

[14] = target: T4, Glucose-dependent insulinotropic receptor (Homo sapiens, UniProt Q8TDV5); test: as §4; format: functional, cell-based
T4 sequence (Q8TDV5 whole entry): T3 sequence (whole entry)

[15] = tested on: Rattus norvegicus; test: Antidiabetic activity in Sprague-Dawley rat assessed as reduction in glucose excursion at 3 mg/kg, po pretreated followed by glucose challenge measured after 10 to 30 mins by OGTT; format: functional, organism-based
In short: (§5)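 Sprague-Dawley rats underwent an oral glucose tolerance test with glucose excursion measured. Sitagliptin was dosed at 1 mpk and agonist at 3 mpk, alone or co-administered.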

[16] = tested on: Mus musculus; test: Antidiabetic activity in C57Bl/6NCrl mouse assessed as reduction in glucose excursion at 0.1 mg/kg, po administered via gavage pretreated for 30 mins followed by glucose-challenge measured 60 mins post dose by OGTT relative to control; format: functional; design: scale not given: the % may be the effect or the level left; in short: as §2
[17] = tested on: Mus musculus; test: Glucose lowering effect in C57Bl/6NCrl mouse assessed as reduction in glucose level at 3 mg/kg, po administered via gavage pretreated for 30 mins followed by glucose-challenge measured after 20 mins by OGTT relative to control; format: functional; design: scale not given: the % may be the effect or the level left
In short: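 Overnight-fasted mice got compound or vehicle orally at 3 to 10 mg/kg. Glucose (3 g/kg po) was given 30 min post-dose. Blood glucose was read by hand-held glucometer before dosing, before glucose and 20 min after glucose. Glucose lowering (%) = [(1 − 20 min glucose of treated / 20 min glucose of vehicle) × 100].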

[18] = Protein binding in rat assessed as unbound fraction at 10 uM; format: ADME, cell-free; settings: plasma
[19] = AUC in dog at 10 mg/kg, po; settings: in vivo
[20] = Half life in dog at 1 mg/kg, iv or 10 mg/kg, po; settings: in vivo
[21] = tested on: Rattus norvegicus; test: Oral bioavailability in rat at 30 mg/kg; settings: in vivo
[22] = tested on: Rattus norvegicus; test: Antidiabetic activity in Sprague-Dawley rat assessed as reduction in glucose excursion at 3 mg/kg, po pretreated followed by glucose challenge measured after 10 to 30 mins in presence of sitagliptin by OGTT; format: functional, organism-based; in short: as §5
[23] = tested on: Mus musculus; test: Antidiabetic activity in lepr db/db mouse assessed as reduction in glucose excursion at 10 mg/kg, po by OGTT; format: functional, organism-based
[24] = tested on: Rattus norvegicus; test: AUC in rat at 30 mg/kg, po; settings: in vivo
[25] = Volume of distribution at steady state in monkey at 1 mg/kg, iv or 3 mg/kg, po; format: ADME, organism-based, Macaca mulatta; settings: rhesus monkey, in vivo, read-out: Vdss; in short: as §1
[26] = Half life in monkey at 1 mg/kg, iv or 3 mg/kg, po; format: ADME, organism-based, Macaca mulatta; settings: rhesus monkey, in vivo; in short: as §1
[27] = tested on: Mus musculus; test: Antidiabetic activity in C57Bl/6NCrl mouse assessed as reduction in glucose excursion at 1 to 30 mg/kg, po administered via gavage pretreated for 30 mins followed by glucose-challenge measured 60 mins post dose by OGTT relative to control; format: functional; design: scale not given: the % may be the effect or the level left; in short: as §2
[28] = tested on: Mus musculus; test: Antidiabetic activity in C57Bl/6NCrl mouse assessed as reduction in glucose excursion at 0.03 mg/kg, po administered via gavage pretreated for 30 mins followed by glucose-challenge measured 60 mins post dose by OGTT relative to control; format: functional; design: scale not given: the % may be the effect or the level left; in short: as §2
[29] = tested on: Mus musculus; test: Antidiabetic activity in C57Bl/6NCrl mouse assessed as reduction in glucose excursion at 0.3 mg/kg, po administered via gavage pretreated for 30 mins followed by glucose-challenge measured 60 mins post dose by OGTT relative to control; format: functional; design: scale not given: the % may be the effect or the level left; in short: as §2
[30] = Volume of distribution at steady state in dog at 1 mg/kg, iv or 10 mg/kg, po; settings: in vivo, read-out: Vdss
[31] = tested on: Mus musculus; test: Antidiabetic activity in C57Bl/6NCrl mouse assessed as increase in plasma GLP1 (7 to 36) amide levels at 1 mg/kg, po administered via gavage pretreated followed by glucose-challenge measured after 10 mins; format: functional, organism-based
[32] = tested on: Mus musculus; test: Antidiabetic activity in C57Bl/6NCrl mouse assessed as maximum plasma concentration required for reduction in glucose excursion at 0.3 mg/kg, po administered via gavage pretreated for 30 mins followed by glucose-challenge measured 60 mins post dose by OGTT; format: functional, organism-based; design: dose 0.3 mg/kg
In short: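 Lean C57Bl/6 mice were dosed orally 30 min before the glucose challenge (oGTT, glucose followed for 60 min). Plasma Cmax was taken at t = 1 h after the 0.3 mPk dose.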

[33] = Plasma clearance in monkey at 1 mg/kg, iv or 3 mg/kg, po; format: ADME, organism-based, Macaca mulatta; settings: rhesus monkey; in short: as §1

CC1(OC(=O)N2C[C@H]3COC[C@@H](C2)[C@@H]3Oc2ncnc(Nc3ccc(C#N)cc3Cl)c2F)CC1
AUC [1]: 13 µM·h
Activity [2]: 49%
Activity [3]: inactive
clearance [4]: 0.77 mL/min/kg
Activity [5]: Active
Activity [6]: Active
half-life [7]: 8.8 h
Activity [8]: Dose-dependent effect
%max [9]: 99%
pEC50 [10]: 7.24
Vd [11]: 5.8 L/kg
bioavailability [12]: 38%
%max [13]: 92%
pEC50 [14]: 8.00
Activity [15]: Active
Activity [16]: 23%
Activity [17]: 29%
Fu [18]: 1%
AUC [19]: 131 µM·h
half-life [20]: 70 h
F [21]: 35%
Activity [22]: Active
Activity [23]: Active
AUC [24]: 63 µM·h
Vd [25]: 2.6 L/kg
half-life [26]: 12 h
Activity [27]: 50%
Activity [28]: 21%
Activity [29]: 46%
Vd [30]: 4.4 L/kg
Activity [31]: Active
Cmax [32]: 60 nM
clearance [33]: 3.1 mL/min/kg
